In ChEMBL document CHEMBL3877338, “Antiparasitic Lead Discovery: Toward Optimization of a Chemotype with Activity Against Multiple Protozoan Parasites” (ACS Med Chem Lett, 2017):
Values after ≈ are worked out from the molar mass of the structure shown.

What was measured:
[1] = Cytotoxicity against human HepG2 cells assessed as reduction in cell viability after 48 hrs by MTT assay; type: toxicity, cell-based; conditions: read-out: TC50
How it was run: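 HepG2 cells in supplemented MEM, 9570/well, plated overnight at 37 °C. Twelve 1.6-fold dilutions in duplicate, 57–10,000 ng/mL, for 48 h; mefloquine plate control. MTT added for 1 h at room temperature in the dark, formazan dissolved in acidified isopropanol, absorbance read. IC50 by sigmoidal variable-slope nonlinear regression.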

Leishmania major = experiment: Antileishmanial activity against luciferase-expressing Leishmania major amastigotes infected in mouse RAW264.7 cells after 96 hrs by luminescence assay; type: functional, cell-based; conditions: RAW264.7, 96 h
How it was run: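 RAW 264.7 macrophages, 10,000/well, 24 h at 37 °C, then infected overnight with luciferase-expressing L. major promastigotes (100,000/well) and washed three times. Twelve two-fold dilutions in duplicate, final […]–10,000 ng/mL. 96 h at 37 °C, 5% CO2, then luciferin 30 min in the dark and luminescence read. IC50 by sigmoidal variable-slope nonlinear regression.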

[2] = tested on: Trypanosoma brucei brucei; experiment: Antitrypanosomal activity against Trypanosoma brucei brucei 427 bloodstream forms after 48 hrs by presto blue dye based fluorescence assay; type: functional; conditions: Trypanosoma brucei, 427, 48 h
[3] = Cytotoxicity against […] cells assessed as reduction in cell viability after 96 hrs by presto blue assay; type: toxicity; conditions: read-out: TC50
How it was run: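 NIH 3T3 cells in phenol red-free DMEM with 2% FBS, 5×10^4/well, left 2 h to attach, then exposed to compound 96 h at 37 °C, 5% CO2. PrestoBlue added for 4 h, fluorescence read at ex 530/em 590 nm.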

Trypanosoma cruzi = experiment: Antitrypanosomal activity against Trypanosoma cruzi Tulahuen amastigotes infected in […] cells after 96 hrs by chlorophenol red-beta-D-galactopyranoside based assay; conditions: NIH3T3, 96 h
[4] = Protein binding in human plasma; type: ADME, cell-free
[5] = Lipophilicity, log D of the compound at pH 7.4; type: physicochemical; conditions: buffer
[6] = Thermodynamic aqueous solubility of the compound; type: physicochemical; conditions: buffer; read-out: Therm_solubility
[7] = Intrinsic clearance in human liver microsomes; type: ADME
[8] = Intrinsic clearance in rat hepatocytes assessed per million cells; type: ADME, cell-based, Hepatocyte
[9] = Ratio of drug level in BALB/c mouse brain to plasma at 10 mg/kg, ip administered as single dose at 0.25 hrs post dose by LC-MS/MS analysis; type: ADME, organism-based
How it was run: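 Female BALB/c mice, 8–12 weeks, single 10 mg/kg i.p. dose (10 mL/kg) in NMP/solutol HS/saline solution. Three mice per time point. Plasma (K2EDTA) and brain collected; brain washed in PBS and homogenized in PBS pH 7.4 to three times its weight. Protein precipitation with acetonitrile, then LC-MS/MS (LLOQ 1.04 ng/mL plasma, 2.08 ng/mL brain). Non-compartmental analysis.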

[10] = Fraction unbound in human plasma; type: ADME, cell-free

Row | SMILES | CC50 at 48 h [1] | EC50 (Leishmania major) | EC50 [2] | CC50 at 96 h [3] | EC50 (Trypanosoma cruzi) | PPB [4] | logD [5] | solubility thermodynamic [6] | CLH [7] | CLH [8] | BPR [9] | Fu [10]
1 | Fc1cccc(COc2ccc(Nc3ncnc4ccc(-c5cccc(N6CCOCC6)c5)cc34)cc2Cl)c1 | > 20 µM |  |  |  |  |  |  |  |  |  |  | 
2 | O=S(=O)(c1ccc(-c2ccc3ncnc(Nc4ccc(OCc5cccc(F)c5)cc4)c3c2)cc1)N1CCOCC1 | > 20 µM |  |  |  |  |  |  |  |  |  |  | 
3 | Cc1cnc(Nc2ccnc3ccc(-c4ccc(S(=O)(=O)N5CCOCC5)cc4)cc23)s1 | > 20 µM | 1.2 µM | 1.6 µM | > 20 µM | 6.1 µM |  |  |  |  |  |  | 
4 | COc1ccc(Nc2ccnc3ccc(-c4ccc(S(=O)(=O)N5CCOCC5)cc4)cc23)cc1C | 9 µM | 5.7 µM | 0.31 µM | 15 µM | 3.6 µM |  |  |  |  |  |  | 
5 | CCOCCOc1ccnc2ccc(-c3ccc(S(=O)(=O)N4CCOCC4)cc3)cc12 | > 20 µM | > 20 µM | 0.71 µM |  | > 20 µM |  |  |  |  |  |  | 
6 | Cc1nnc(Nc2ccnc3ccc(-c4ccc(S(=O)(=O)N5CCOCC5)cc4)cc23)nc1C | > 20 µM | > 20 µM | 3.1 µM | > 20 µM | > 20 µM |  |  |  |  |  |  | 
7 | O=S(=O)(c1ccc(-c2ccc3nccc(Nc4ccncc4)c3c2)cc1)N1CCOCC1 | > 20 µM | > 20 µM | 0.11 µM | > 20 µM | > 20 µM |  |  |  |  |  |  | 
8 | Cc1noc(C)c1Nc1ccnc2ccc(-c3ccc(S(=O)(=O)N4CCOCC4)cc3)cc12 | > 20 µM | > 20 µM | 6.6 µM | > 20 µM | > 20 µM |  |  |  |  |  |  | 
9 | O=S(=O)(c1ccc(-c2ccc3nccc(Nc4ccncn4)c3c2)cc1)N1CCOCC1 | > 20 µM | > 20 µM | 0.024 µM | > 20 µM | > 20 µM | 95.6% | 3.3 | 1.4 µM (≈ 0.627 µg/mL) | 207.5 µL/min/mg | 31.5 µL/min | 0.01 | 
10 | N#Cc1cnc(Nc2ccnc3ccc(-c4ccc(S(=O)(=O)N5CCOCC5)cc4)cc23)cn1 | > 20 µM | > 20 µM | 7.9 µM | > 20 µM | > 20 µM |  |  |  |  |  |  | 
11 | O=S(=O)(c1ccc(-c2ccc3nccc(Nc4cnccn4)c3c2)cc1)N1CCOCC1 | > 20 µM | > 20 µM | > 20 µM | > 20 µM | > 20 µM |  |  |  |  |  |  | 
12 | O=S(=O)(c1ccc(-c2ccc3nccc(Nc4ccccc4)c3c2)cc1)N1CCOCC1 | > 20 µM | 7.1 µM | 0.98 µM | > 20 µM | 6.2 µM |  |  |  |  |  |  | 
13 | Cc1cc(Nc2ccnc3ccc(-c4ccc(S(=O)(=O)N5CCOCC5)cc4)cc23)on1 | > 20 µM | > 20 µM | 1.1 µM | > 20 µM | 7.6 µM |  |  |  |  |  |  | 
14 | Cc1cc(Nc2ccnc3ccc(-c4ccc(S(=O)(=O)N5CCOCC5)cc4)cc23)sn1 | > 20 µM | 4.5 µM | 0.072 µM | > 20 µM | 3.9 µM |  |  |  |  |  |  | 
15 | O=S(=O)(c1ccc(-c2ccc3nccc(Nc4cccnc4)c3c2)cc1)N1CCOCC1 | > 20 µM | > 20 µM | 3.8 µM | > 20 µM | > 20 µM |  |  |  |  |  |  | 
16 | COc1ccc(Nc2ccnc3ccc(-c4ccc(S(=O)(=O)N5CCOCC5)cc4)cc23)cc1Cl | > 20 µM | 5.3 µM | 1.7 µM | > 20 µM | 7.2 µM |  |  |  |  |  |  | 
17 | O=[N+]([O-])c1ccc(Nc2ccnc3ccc(-c4ccc(S(=O)(=O)N5CCOCC5)cc4)cc23)cn1 | > 20 µM | 5.8 µM | 3.2 µM | > 20 µM | > 20 µM |  |  |  |  |  |  | 
18 | O=S(=O)(c1ccc(-c2ccc3nccc(Nc4ccnnc4)c3c2)cc1)N1CCOCC1 | > 20 µM | > 20 µM | > 20 µM | > 20 µM | > 20 µM |  |  |  |  |  |  | 
19 | O=S(=O)(c1ccc(-c2ccc3nccc(Nc4cncs4)c3c2)cc1)N1CCOCC1 | > 20 µM | 5.4 µM | 1.2 µM | > 20 µM | > 20 µM |  |  |  |  |  |  | 
20 | O=S(=O)(c1ccc(-c2ccc3nccc(Nc4ccc(OCc5cccc(F)c5)cc4)c3c2)cc1)N1CCOCC1 | > 5 µM | 1.2 µM | 0.37 µM |  | 2.8 µM |  |  | 2 µM (≈ 1.14 µg/mL) | 98 µL/min/mg | 19 µL/min |  | < 0.1%
21 | O=S(=O)(c1ccc(-c2ccc3nccc(Nc4ncc(Cl)cn4)c3c2)cc1)N1CCOCC1 | > 20 µM | 0.37 µM | 3.8 µM | > 20 µM | > 20 µM | 99.6% |  | 1 µM (≈ 0.482 µg/mL) |  |  |  | 
22 | O=S(=O)(c1ccc(-c2ccc3nccc(Nc4nnc(C5CC5)s4)c3c2)cc1)N1CCOCC1 | > 20 µM | 2 µM | 4.7 µM | > 20 µM | > 20 µM |  |  |  |  |  |  | 
23 | Cc1cnnc(Nc2ccnc3ccc(-c4ccc(S(=O)(=O)N5CCOCC5)cc4)cc23)c1 | > 20 µM | > 20 µM | 2 µM | > 20 µM | > 20 µM |  |  |  |  |  |  | 
24 | O=S(=O)(c1ccc(-c2ccc3nccc(Nc4ccccn4)c3c2)cc1)N1CCOCC1 | > 20 µM | > 20 µM | 4.5 µM | > 20 µM | 16 µM |  |  |  |  |  |  | 
25 | CCc1nnc(Nc2ccnc3ccc(-c4ccc(S(=O)(=O)N5CCOCC5)cc4)cc23)s1 | > 20 µM | 3.1 µM | 4.2 µM | > 20 µM | > 20 µM |  |  |  |  |  |  | 
26 | O=S(=O)(c1ccc(-c2ccc3ncccc3c2)cc1)N1CCOCC1 | > 20 µM | > 20 µM | > 20 µM | > 20 µM | > 20 µM |  |  |  |  |  |  | 
27 | CCn1nccc1Nc1ccnc2ccc(-c3ccc(S(=O)(=O)N4CCOCC4)cc3)cc12 | > 20 µM | > 20 µM | 2.5 µM | > 20 µM | > 20 µM |  |  |  |  |  |  | 
28 | O=S(=O)(c1ccc(-c2ccc3nccc(Nc4ccc5[nH]nnc5c4)c3c2)cc1)N1CCOCC1 | > 20 µM | > 20 µM | 16 µM | > 20 µM | > 20 µM |  |  |  |  |  |  | 
29 | COc1ncc(Nc2ccnc3ccc(-c4ccc(S(=O)(=O)N5CCOCC5)cc4)cc23)cn1 | > 20 µM | > 20 µM | 5.6 µM | > 20 µM | > 20 µM |  |  |  |  |  |  | 
30 | CS(=O)(=O)CCNCc1ccc(-c2ccc3ncnc(Nc4ccc(OCc5cccc(F)c5)c(Cl)c4)c3c2)o1 [LAPATINIB] | > 20 µM |  |  |  |  |  |  |  |  |  |  | 
